Data on four compounds can be found in ChEMBL document CHEMBL2311390, “Synthesis and preliminary evaluation of pharmacological properties of some piperazine derivatives of xanthone” (Bioorg Med Chem, 2013).

Data set [1] has as its system Rattus norvegicus. Briefly: Cardiotoxicity in Wistar rat assessed as hear beats per min at 5 mg/kg, iv after 10 mins by ECG analysis. The data set is classed as toxicity, organism-based. The arrangement: dose 5 mg/kg, route intravenous. The settings on record: in vivo.
For data set [2], the system named is Rattus norvegicus. Briefly: Cardiotoxicity in Wistar rat assessed as PQ interval at 5 mg/kg, iv after 10 mins by ECG analysis. The data set is classed as toxicity, organism-based. Also noted: dose 5 mg/kg, route intravenous. Conditions: in vivo.
The test system of data set [3] is Rattus norvegicus. Briefly: Cardiotoxicity in Wistar rat assessed as QT interval at 5 mg/kg, iv after 15 mins by ECG analysis. The data set is classed as toxicity, organism-based. Also noted: dose 5 mg/kg, route intravenous. The settings on record: in vivo, 0.25 h. The procedure, abridged:
(§1)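 Male normotensive Wistar rats, 170–350 g, six per group. Compound given iv at a constant volume of 1 mL/kg. ECG was recorded just before dosing and at 1, 5 and 15 min after. PQ, QRS and QT intervals and heart rate were read from the trace. Groups were compared by one-way ANOVA.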

Data set [4] deals with Rattus norvegicus. In words: Cardiotoxicity in Wistar rat assessed as QRS interval at 5 mg/kg, iv after 10 mins by ECG analysis. The data set is classed as toxicity, organism-based. Also noted: dose 5 mg/kg, route intravenous. Conditions: in vivo.
For data set [5], the system named is Rattus norvegicus. Briefly: Cardiotoxicity in Wistar rat assessed as hear beats per min at 5 mg/kg, iv after 15 mins by ECG analysis. The data set is classed as toxicity, organism-based. The arrangement: dose 5 mg/kg, route intravenous. Conditions: in vivo, 0.25 h. In outline: as §1
The test system of data set [6] is Rattus norvegicus. Briefly: Cardiotoxicity in Wistar rat assessed as QRS interval at 5 mg/kg, iv after 5 mins by ECG analysis. The data set is classed as toxicity, organism-based. The arrangement: dose 5 mg/kg, route intravenous. Conditions: in vivo. The procedure, abridged: as §1
Data set [7] deals with Rattus norvegicus. Briefly: Cardiotoxicity in Wistar rat assessed as PQ interval at 5 mg/kg, iv after 15 mins by ECG analysis. The data set is classed as toxicity, organism-based. The arrangement: dose 5 mg/kg, route intravenous. Conditions: in vivo, 0.25 h. The procedure, abridged:
as §1

The test system of data set [8] is Rattus norvegicus. Briefly: Cardiotoxicity in Wistar rat assessed as hear beats per min at 5 mg/kg, iv after 5 mins by ECG analysis. The data set is classed as toxicity, organism-based. The arrangement: dose 5 mg/kg, route intravenous. The settings on record: in vivo. The procedure, abridged:
as §1

In data set [9] the test system is Rattus norvegicus. In words: Cardiotoxicity in Wistar rat assessed as QT interval at 5 mg/kg, iv after 10 mins by ECG analysis. The data set is classed as toxicity, organism-based. The arrangement: dose 5 mg/kg, route intravenous. Conditions: in vivo.
The subject of data set [10] is Rattus norvegicus. In words: Cardiotoxicity in Wistar rat assessed as PQ interval at 5 mg/kg, iv after 5 mins by ECG analysis. The settings on record: in vivo. The arrangement: dose 5 mg/kg, route intravenous. The data set is classed as toxicity, organism-based. In outline: as §1
For data set [11], the system named is Rattus norvegicus. In words: Hypotensive activity in normotensive Wistar rat assessed as reduction of systolic blood pressure at 0.625 mg/kg, iv after 20 mins. The data set is classed as functional, Artery. In outline: (§2)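 Male normotensive Wistar rats (170–350 g) anaesthetised with thiopental 75 mg/kg ip; right carotid artery cannulated with heparinised saline-filled polyethylene tubing for pressure recording. After a 5 min stabilisation, compound given into the caudal vein at 1 mL/kg. Systolic pressure is recorded at 0, 5, 10, 20, 30 and 60 min, and the data are reported as mean ± SEM of five to six animals, with one-way ANOVA.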

The subject of data set [12] is Rattus norvegicus. In words: Hypotensive activity in normotensive Wistar rat assessed as reduction of diastolic blood pressure at 0.625 mg/kg, iv after 60 mins. The data set is classed as functional, Artery. In outline:
(§3)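 Male normotensive Wistar rats were anaesthetised with thiopental 75 mg/kg ip. The right carotid artery was cannulated with heparinised saline for pressure recording. After 5 min of stabilisation, compound was injected into the tail vein at 1 mL/kg. Systolic and diastolic pressure were followed up to 60 min. Data are means ± SEM of 5–6 rats, analysed by one-way ANOVA.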

For data set [13], the system named is Rattus norvegicus. Briefly: Hypotensive activity in normotensive Wistar rat assessed as reduction of diastolic blood pressure at 1.25 mg/kg, iv after 10 mins. The data set is classed as functional, Artery. In outline: as §3
Data set [14] relates to Rattus norvegicus. Briefly: Hypotensive activity in normotensive Wistar rat assessed as reduction of diastolic blood pressure at 0.625 mg/kg, iv after 20 mins. The data set is classed as functional, Artery. The procedure, abridged: as §3
Data set [15] relates to Rattus norvegicus. Briefly: Hypotensive activity in normotensive Wistar rat assessed as reduction of diastolic blood pressure at 0.625 mg/kg, iv after 30 mins. The data set is classed as functional, Artery. The procedure, abridged: as §3
Data set [16] relates to Rattus norvegicus. Briefly: Hypotensive activity in normotensive Wistar rat assessed as reduction of diastolic blood pressure at 0.625 mg/kg, iv after 5 mins. The data set is classed as functional, Artery. The procedure, abridged:
as §3

In data set [17] the test system is Rattus norvegicus. In words: Hypotensive activity in normotensive Wistar rat assessed as reduction of systolic blood pressure at 1.25 mg/kg, iv after 10 mins. The data set is classed as functional, Artery. The procedure, abridged: as §2
The test system of data set [18] is Rattus norvegicus. In words: Hypotensive activity in normotensive Wistar rat assessed as reduction of diastolic blood pressure at 1.25 mg/kg, iv after 20 mins. The data set is classed as functional, Artery. The procedure, abridged:
as §3

The test system of data set [19] is Rattus norvegicus. Briefly: Hypotensive activity in normotensive Wistar rat assessed as reduction of diastolic blood pressure at 1.25 mg/kg, iv after 60 mins. The data set is classed as functional, Artery. In outline:
as §3

Data set [20] deals with Rattus norvegicus. Briefly: Hypotensive activity in normotensive Wistar rat assessed as reduction of systolic blood pressure at 0.625 mg/kg, iv after 5 mins. The data set is classed as functional, Artery. The procedure, abridged:
as §2

Data set [21] deals with Rattus norvegicus. In words: Hypotensive activity in normotensive Wistar rat assessed as reduction of systolic blood pressure at 0.625 mg/kg, iv after 60 mins. The data set is classed as functional, Artery. In outline: as §2
Data set [22] concerns Rattus norvegicus. Briefly: Hypotensive activity in normotensive Wistar rat assessed as reduction of systolic blood pressure at 0.625 mg/kg, iv after 30 mins. The data set is classed as functional, Artery. In outline: as §2
The test system of data set [23] is Rattus norvegicus. Briefly: Hypotensive activity in normotensive Wistar rat assessed as reduction of diastolic blood pressure at 0.16 mg/kg, iv after 10 mins. The data set is classed as functional, Artery. The procedure, abridged:
as §3

In data set [24] the test system is Rattus norvegicus. In words: Hypotensive activity in normotensive Wistar rat assessed as reduction of systolic blood pressure at 0.31 mg/kg, iv after 20 mins. The data set is classed as functional, Artery. In outline: as §2
Data set [25] has as its system Rattus norvegicus. Briefly: Hypotensive activity in normotensive Wistar rat assessed as reduction of systolic blood pressure at 0.16 mg/kg, iv after 30 mins. The data set is classed as functional, Artery. The procedure, abridged:
as §2

Data set [26] relates to Rattus norvegicus. Briefly: Hypotensive activity in normotensive Wistar rat assessed as reduction of systolic blood pressure at 0.16 mg/kg, iv after 20 mins. The data set is classed as functional, Artery. The procedure, abridged:
as §2

The test system of data set [27] is Rattus norvegicus. Briefly: Hypotensive activity in normotensive Wistar rat assessed as reduction of diastolic blood pressure at 0.31 mg/kg, iv after 60 mins. The data set is classed as functional, Artery. In outline: as §3
The subject of data set [28] is Rattus norvegicus. Briefly: Hypotensive activity in normotensive Wistar rat assessed as reduction of systolic blood pressure at 0.16 mg/kg, iv after 10 mins. The data set is classed as functional, Artery. In outline: as §3
The test system of data set [29] is Rattus norvegicus. In words: Hypotensive activity in normotensive Wistar rat assessed as reduction of diastolic blood pressure at 0.16 mg/kg, iv after 60 mins. The data set is classed as functional, Artery. In outline: as §3
Data set [30] deals with Rattus norvegicus. In words: Hypotensive activity in normotensive Wistar rat assessed as reduction of systolic blood pressure at 0.16 mg/kg, iv after 60 mins. The data set is classed as functional, Artery. In outline:
as §2

Data set [31] has as its system Rattus norvegicus. Briefly: Hypotensive activity in normotensive Wistar rat assessed as reduction of diastolic blood pressure at 0.31 mg/kg, iv after 30 mins. The data set is classed as functional, Artery. In outline:
as §3

Data set [32] concerns Rattus norvegicus. In words: Hypotensive activity in normotensive Wistar rat assessed as reduction of diastolic blood pressure at 0.31 mg/kg, iv after 5 mins. The data set is classed as functional, Artery. In outline: as §3
Data set [33] concerns Rattus norvegicus. In words: Hypotensive activity in normotensive Wistar rat assessed as reduction of systolic blood pressure at 0.16 mg/kg, iv after 5 mins. The data set is classed as functional, Artery. In outline: as §2
Data set [34] has as its system Rattus norvegicus. Briefly: Hypotensive activity in normotensive Wistar rat assessed as reduction of diastolic blood pressure at 0.31 mg/kg, iv after 20 mins. The data set is classed as functional, Artery. The procedure, abridged:
as §3

For `Cl.Cl.Cl.O=c1c2ccc(Cl)cc2oc2c(OCC(O)CN3CCN(C/C=C/c4ccccc4)CC3)cccc12` (racemic), the Activity was 324.3 bpm in the data set on Rattus norvegicus [1]; 46 ms with Rattus norvegicus [2]; 74.6 ms in the data set with Rattus norvegicus [3]; 20.2 ms in the data set on Rattus norvegicus [4]; 329.3 bpm in the data set with Rattus norvegicus [5]; 20.2 ms in the data set with Rattus norvegicus [6]. Also, the Activity in the data set with Rattus norvegicus [7] is given as 45.2 ms; in the data set on Rattus norvegicus [8] it was 317.3 bpm; in the data set on Rattus norvegicus [9] it was 74.7 ms; with Rattus norvegicus [10], 45.7 ms.
Take `COc1ccccc1N1CCN(CC(COc2cccc3c(=O)c4ccccc4oc23)OC(C)=O)CC1.Cl` (racemic): the Activity in the data set on Rattus norvegicus [11] stood at 122.2 mmHg; with Rattus norvegicus [12], 92 mmHg; in the data set on Rattus norvegicus [13] it was 93.6 mmHg; with Rattus norvegicus [14], 95.4 mmHg; in the data set on Rattus norvegicus [15], 93.2 mmHg; in the data set with Rattus norvegicus [16], 95.6 mmHg. Moreover, the Activity in the data set on Rattus norvegicus [17] amounted to 118.4 mmHg; with Rattus norvegicus [18] it was 92.2 mmHg; in the data set with Rattus norvegicus [19] it was 89.6 mmHg; in the data set on Rattus norvegicus [20], 124.8 mmHg; with Rattus norvegicus [21], 123.2 mmHg; with Rattus norvegicus [22], 120.6 mmHg.
Turning to `Cl.Cl.O=c1c2ccccc2oc2c(OCC(O)CN3CCN(C/C=C/c4ccccc4)CC3)cccc12` (racemic), the Activity in the data set on Rattus norvegicus [1] came out at 311.3 bpm; in the data set with Rattus norvegicus [2] it was 41.7 ms; in the data set with Rattus norvegicus [3], 77.6 ms; with Rattus norvegicus [4], 23.5 ms; with Rattus norvegicus [5], 309 bpm; in the data set on Rattus norvegicus [6] it was 23.4 ms. Also, the Activity is 41.7 ms in the data set on Rattus norvegicus [7], 328 bpm in the data set on Rattus norvegicus [8], 77 ms with Rattus norvegicus [9] and 41.5 ms in the data set with Rattus norvegicus [10].
For the compound `COc1ccccc1N1CCN(CCCOc2cccc3c(=O)c4ccccc4oc23)CC1.Cl`, the Activity in the data set with Rattus norvegicus [11] was 129.5 mmHg; in the data set on Rattus norvegicus [23], 99.2 mmHg; in the data set with Rattus norvegicus [12], 112 mmHg; in the data set on Rattus norvegicus [24], 121 mmHg; in the data set with Rattus norvegicus [14], 110.5 mmHg; in the data set on Rattus norvegicus [15], 111.7 mmHg. Moreover, the Activity with Rattus norvegicus [16] worked out at 101 mmHg; in the data set with Rattus norvegicus [25] it was 111.4 mmHg; with Rattus norvegicus [26], 113.4 mmHg; in the data set with Rattus norvegicus [27] it was 97.2 mmHg; in the data set on Rattus norvegicus [28], 114 mmHg; in the data set on Rattus norvegicus [29] it was 95.2 mmHg. The Activity is 108.2 mmHg in the data set on Rattus norvegicus [30]; 103.3 mmHg in the data set with Rattus norvegicus [31]; 107.2 mmHg in the data set on Rattus norvegicus [32]; 122 mmHg in the data set on Rattus norvegicus [20]; 129.5 mmHg in the data set with Rattus norvegicus [21]; 109.6 mmHg in the data set with Rattus norvegicus [33]. The Activity with Rattus norvegicus [22] was 129.5 mmHg; in the data set with Rattus norvegicus [34] it was 105.7 mmHg.
